Experimental data published in ChEMBL document CHEMBL1149246, “Discovery of bicyclic thymidine analogues as selective and high-affinity inhibitors of Mycobacterium tuberculosis thymidine monophosphate kinase” (J Med Chem, 2004).
Active and inactive are the calls of the source. The calls are words filed in the database; no cut-off is given here.

What was measured:
[1] = target: T1, Thymidylate kinase (Mycobacterium tuberculosis, UniProt P9WKE1); test: Inhibition of Mycobacterium tuberculosis TMPK by coupled spectrophotometric assay
T1 sequence (P9WKE1 whole entry): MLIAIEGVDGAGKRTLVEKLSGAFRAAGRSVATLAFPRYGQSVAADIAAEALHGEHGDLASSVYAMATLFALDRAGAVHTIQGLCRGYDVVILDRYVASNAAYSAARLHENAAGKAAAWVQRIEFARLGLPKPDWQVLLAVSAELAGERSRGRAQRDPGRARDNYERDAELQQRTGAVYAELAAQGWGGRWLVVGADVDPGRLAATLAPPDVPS

[2] = target: T2, Thymidylate kinase (Mycobacterium tuberculosis) (UniProt P9WKE1); test: Inhibition of Mycobacterium tuberculosis TMPK at 1 mM by coupled spectrophotometric assay
T2 sequence (whole entry): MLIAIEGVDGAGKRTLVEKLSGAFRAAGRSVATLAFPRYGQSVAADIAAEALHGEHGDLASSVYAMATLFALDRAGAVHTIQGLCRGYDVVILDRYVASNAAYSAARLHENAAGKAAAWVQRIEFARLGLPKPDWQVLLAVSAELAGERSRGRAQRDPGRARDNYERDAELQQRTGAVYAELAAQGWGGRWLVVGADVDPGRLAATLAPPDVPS
In short: (§1)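 Thymidylate kinase activity (M. tuberculosis or human enzyme) measured by coupled spectrophotometric assay at 334 nm, following NADH consumption. Medium: 50 mM Tris-HCl pH 7.4, 50 mM KCl, 2 mM MgCl2, 0.2 mM NADH, 1 mM phosphoenol pyruvate, 2 units each lactate dehydrogenase, pyruvate kinase and nucleoside diphosphate kinase. ATP fixed at 0.5 mM, dTMP at 0.05 mM; analogue 0.1–2.5 mM.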

[3] = Selectivity index, Ki for human TMPK/Ki for Mycobacterium tuberculosis TMPK
[4] = target: T3, Thymidylate kinase (Homo sapiens, UniProt P23919); test: (§2) Inhibition of human TMPK by coupled spectrophotometric assay; in short: as §1
T3 sequence (P23919 whole entry): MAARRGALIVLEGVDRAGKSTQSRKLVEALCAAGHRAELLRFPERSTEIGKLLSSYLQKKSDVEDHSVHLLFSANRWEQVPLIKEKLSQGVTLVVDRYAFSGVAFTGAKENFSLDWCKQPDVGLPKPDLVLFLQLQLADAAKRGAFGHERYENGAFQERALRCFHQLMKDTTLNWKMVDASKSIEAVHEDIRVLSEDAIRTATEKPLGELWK

[5] = target: T4, Thymidylate kinase (Homo sapiens) (UniProt P23919); test: Inhibition of human TMPK at 2 mM by coupled spectrophotometric assay; in short: as §1
T4 sequence (whole entry): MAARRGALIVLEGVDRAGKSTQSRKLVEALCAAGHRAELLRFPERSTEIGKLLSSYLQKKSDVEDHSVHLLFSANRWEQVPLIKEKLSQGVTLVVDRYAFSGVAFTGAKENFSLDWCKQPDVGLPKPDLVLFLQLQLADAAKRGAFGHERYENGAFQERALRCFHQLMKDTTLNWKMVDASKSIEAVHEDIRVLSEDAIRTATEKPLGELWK

[6] = compound: Cc1cn([C@H]2C[C@H](O)[C@@H](COP(=O)(O)O)O2)c(=O)[nH]c1=O; test: as §2; in short: as §1

Row | Molecule | Ki [1] | Ki [4] | Ratio Ki [3] | also measured
1 | Cc1cn([C@@H]2O[C@H](CO)[C@@H](CN)[C@H]2Cl)c(=O)[nH]c1=O | 390 µM | – | – | –
2 | Cc1cn([C@@H]2O[C@H](CO)[C@@H](CN)[C@H]2F)c(=O)[nH]c1=O | – | – | – | Activity [2]: inactive
3 | Cc1cn([C@@H]2O[C@H](CF)[C@@H](CN=[N+]=[N-])[C@H]2F)c(=O)[nH]c1=O | 80 µM | – | – | –
4 | Cc1cn([C@@H]2O[C@H](CO)[C@@H](CN=[N+]=[N-])[C@H]2Cl)c(=O)[nH]c1=O | 180 µM | – | – | –
5 | Cc1cn([C@H]2C[C@H](O)[C@@H](COP(=O)(O)O)O2)c(=O)[nH]c1=O | – | – | – | Selectivity index [3]: 1.1
6 | Cc1cn([C@H]2C[C@H](CN)[C@@H](CO)O2)c(=O)[nH]c1=O | – | 220 µM | 3.9 | –
7 | Cc1cn([C@H]2C[C@H](CN=[N+]=N)[C@@H](CO)O2)c(=O)[nH]c1=O | 40 µM | 1040 µM | 26 | –
8 | Cc1cn([C@@H]2O[C@H](CO)[C@H]3CNC(=S)O[C@H]32)c(=O)[nH]c1=O | 3.5 µM | 700 µM | 200 | –
9 | Cc1cn([C@@H]2C[C@H](CN=[N+]=[N-])[C@@H](CO)O2)c(=O)[nH]c1=O | 29 µM | – | – | Activity [5]: inactive
10 | Cc1cn([C@@H]2O[C@H](CO)[C@@H](CN=[N+]=[N-])[C@H]2F)c(=O)[nH]c1=O | 165 µM | – | – | –
11 | Cc1cn([C@H]2C[C@H](O)[C@@H](CO)O2)c(=O)[nH]c1=O [DOXRIBTIMINE] | – | 180 µM | – | –
12 | Cc1cn([C@@H]2O[C@H](CO)[C@H]3CNC(=O)O[C@H]32)c(=O)[nH]c1=O | 13.5 µM | 1100 µM | 81.5 | –
13 | Thymidylate kinase (Homo sapiens), P23919 (protein) MAARRGALIVLEGVDRAGKSTQSRKLVEALCAAGHRAELLRFPERSTEIGKLLSSYLQKKSDVEDHSVHLLFSANRWEQVPLIKEKLSQGVTLVVDRYAFSGVAFTGAKENFSLDWCKQPDVGLPKPDLVLFLQLQLADAAKRGAFGHERYENGAFQERALRCFHQLMKDTTLNWKMVDASKSIEAVHEDIRVLSEDAIRTATEKPLGELWK | – | – | – | Km [6]: 5 µM
